Bioassay records deposited in PubChem by several laboratories.
TAAR1 antag: human TAAR1 antagonists, primary screen, Fluo-8 calcium fluorescence, CHO RD-HGA16 cells; hit rate 1.5% among 360,000; antagonist; inhibition, % at 3 µM;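 active means inhibition above a per-plate cutoff, the mean inhibition of test compounds on that plate plus 3 SD, cut at about 49% in these data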;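 further: 0% = DMSO plus EC80 beta-PEA response and 100% = DMSO alone without agonist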
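Test system – hTAAR1-expressing CHO RD-HGA16 cells, Gα16-coupled · Also added – β-PEA at EC80 concentration, post-compound challenge · Compound – 3 µM, single point · Incubation – dye loading 75 min at 37 °C, then 30 min room temperature · Measured by – Fluo-8 intracellular calcium dye fluorescence, real-time kinetic reads · Benchmarks – vehicle and agonist controls · Replicates – singlicate, one well per test compound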
TAAR1 ag: human TAAR1 agonists, primary screen, Fluo-8 calcium fluorescence, CHO RD-HGA16 cells; activation, % at 3 µM; hit rate 0.99% among 360,000; vehicle wells 0%, saturating PEA agonist 100%; Trace amine-associated receptor 1 (Homo sapiens), Q96RJ0;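 active means activation above the mean activation of all test compounds in the run plus 3 SD, cut at about 38% in these data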
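System: CHO-derived RD-HGA16 cells with stable Gα16 and human TAAR1 / Times: 17-24 h plating, Fluo-8 75 min 37 °C, 30 min RT / Technique: calcium-sensitive Fluo-8 signal, excitation 470-495, emission 515-575 nm / Measure: % activation relative to PEA EC100 response / Benchmarks: DMSO and PEA EC100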
MPTP inh: mitochondrial permeability transition pore inhibitors, primary screen, biochemical, isolated mouse mitochondria, absorbance; hit rate 1.4% among 360,000; inhibition, % at 10 µM; Ca2+ swelling absorbance, 30 min; AID 602449, 2012;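 active means inhibition of 50% or more, scaled per plate between neutral and stimulator controls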;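 further: 0% = DMSO wells given calcium and 100% = 1 mM EGTA wells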
DAGLB inh: DAGLB lipase inhibitors, primary screen, biochemical, fluorescence, HTS; Diacylglycerol lipase-beta (Homo sapiens), Q8NCG7; HEK293T DAGLB membrane lysate, EnzChek fluorogenic substrate; inhibition, % at 5.17 µM; hit rate 0.059% among 340,000; in the data active means inhibition above about 34%;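 further: 0% = enzyme with vehicle and 100% = wells lacking enzyme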
Target sequence (Q8NCG7 whole entry, looked up): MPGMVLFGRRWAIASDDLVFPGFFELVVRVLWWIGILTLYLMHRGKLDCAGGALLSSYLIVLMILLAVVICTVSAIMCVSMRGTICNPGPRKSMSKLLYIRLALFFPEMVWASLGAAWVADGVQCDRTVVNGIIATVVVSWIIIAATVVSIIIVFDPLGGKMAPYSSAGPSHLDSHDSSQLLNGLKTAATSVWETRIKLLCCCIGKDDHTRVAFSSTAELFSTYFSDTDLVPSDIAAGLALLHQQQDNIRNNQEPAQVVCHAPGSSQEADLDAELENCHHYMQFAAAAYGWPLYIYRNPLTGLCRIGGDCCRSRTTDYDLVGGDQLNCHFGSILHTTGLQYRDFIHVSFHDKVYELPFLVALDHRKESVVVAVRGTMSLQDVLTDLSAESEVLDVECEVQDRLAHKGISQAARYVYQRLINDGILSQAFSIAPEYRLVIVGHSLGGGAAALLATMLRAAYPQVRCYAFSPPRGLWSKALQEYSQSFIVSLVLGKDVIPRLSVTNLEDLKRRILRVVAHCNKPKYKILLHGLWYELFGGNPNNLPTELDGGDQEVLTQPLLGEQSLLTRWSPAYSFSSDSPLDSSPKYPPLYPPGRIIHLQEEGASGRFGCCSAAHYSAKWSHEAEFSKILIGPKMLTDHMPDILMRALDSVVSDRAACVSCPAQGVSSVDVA
GPR7 antag: GPR7 receptor antagonists, primary screen, cell-based, fluorescence, single concentration; AID 1861, 2009; inhibition, % at 4.4 µM; GPR7-expressing cells, fluorescence antagonist assay; Neuropeptides B/W receptor type 1 (Homo sapiens), P48145; hit rate 1.1% among 290,000; in the data active means inhibition above about 16%, passing the limit was not always enough;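 further: cells stimulated with the agonist NPW; 0% = agonist with vehicle and 100% = vehicle without agonist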
Rh123 counter: fluorescence retest of MPTP screen hits in isolated mitochondria, single concentration; hit rate 78% among 5,000; inhibition, % at 10 µM; shares compounds with MPTP inh; membrane potential, Rhodamine 123 fluorescence; in the data active means inhibition above about 22%;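 further: 0% = DMSO vehicle and 100% = positive control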
MPTP abs DR: mitochondrial permeability transition pore inhibitors, dose response, biochemical, absorbance, uHTS hits | isolated mitochondria swelling | IC50, µM | hit rate 58% among 780 | shares compounds with MPTP inh; in the data active means IC50 below about 20 µM
MPTP cs DR: fluorescent counter-screen in isolated mitochondria, dose response, counter-screen for MPTP inhibitor project, biochemical, fluorescence, uHTS hits; shares compounds with MPTP inh; isolated mitochondria counterscreen, fluorescence read-out; IC50, µM; hit rate 49% among 780; AID 651564, 2012; in the data active means IC50 below about 80 µM
An asterisk follows results filed as active; i = inactive; / = no result given. This is a sample that favours compounds with a hit; in the whole collection about 4% have one here.

SMILES	TAAR1 antag	TAAR1 ag	MPTP inh	DAGLB inh	GPR7 antag	Rh123 counter	others
CC(C)Nc1ncnc2c1ncn2[C@H]1CN(Cc2ccc(F)cc2)C[C@@H](CO)O1	-20	3	-1	/	/	/
COc1ccc(OC)c(-c2csc(NC(=O)CSc3ccc([N+](=O)[O-])cc3)n2)c1	49*	4	56*	-2	0	63*
CCOc1ccc(NC(=O)c2cccc(S(=O)(=O)NCc3cccnc3)c2)cc1	-6	4	-1	-2	/	/
CCCS(=O)(=O)NC(=O)C1(C)CCN(C(=O)c2ccc(C(F)(F)F)cc2)C1 (stereo unspecified)	-9	2	0	/	/	/
CCCNC(=O)c1cc2c(c(-c3cccc(-c4ccccc4F)c3)n1)[C@@H](CCO)N(C(=O)CC1CC1)C2	33	7	-2	/	/	/
COC(=O)c1ccc2c(c1)C(C)(C)C(/C=C/c1ccc(O)cc1)=[N+]2C	33	30	86*	7	10	-25
COC(=O)c1c(C)oc2ccc(NS(=O)(=O)c3cccs3)cc12	9	24	92*	-1	-15	57*
COc1ccc2sc(N(CCCN(C)C)C(=O)c3nc4ccccc4s3)nc2c1	-9	7	3	2	-7	/
FC(F)(F)c1cnc(NNC(=S)Nc2ccccc2Cl)c(Cl)c1	11	21	55*	0	-3	89*
CCCCN(CCCC)C(=O)C1CC=CCC1C(=O)O (stereo unspecified)	10	9	2	-1	-10	/
O=C(Nc1c(F)cc(F)cc1Br)c1cc(-c2ccc(O)cc2)on1	-18	17	92*	-7	1	23*
S=C(NCc1cccs1)Nc1cc(Cl)cc(Cl)c1	-4	3	90*	-5	-4	78*
S=C(NCCc1ccccc1)Nc1ccccc1Cl	1	27	1	-1	1	/
Cc1ccc(S(=O)(=O)CC(=O)N(CCCN(C)C)c2nc3ccc(C)cc3s2)cc1	-3	31	90*	0	/	-12	MPTP abs DR=4.5*;MPTP cs DR=75*
CN(CCOc1ccc(Cl)cc1)C(=O)c1cccc(S(=O)(=O)N2CCN(c3ccc(F)cc3)CC2)c1	/	/	58*	4	/	90*
C=CCCC1CN(Cc2ccc(OC)cc2)S(=O)(=O)c2c(F)cccc2O1 (stereo unspecified)	18	1	/	/	/	/
O=C(Nc1cccc([N+](=O)[O-])c1)c1ccccc1	4	0	2	1	-5	/
CSc1cccc(NC(=S)Nc2ccc(F)cc2)c1	20	7	73*	-8	-10	85*
COC(=O)c1ccc2nc(-c3ccco3)c(Cc3ccccc3OC)n2c1	-21	0	/	/	/	/
COc1ccccc1Oc1ccc2c(c1)C(=O)N(c1cccc3ncccc13)C2=O	46	12	96*	-1	0	112*
Fc1ccc(CCNC(=S)Nc2ccc(F)cc2)cc1	18	5	50*	-3	-1	93*
NNC(=O)c1n[nH]c2c1CC(C1CCCCC1)CC2 (stereo unspecified)	19	-2	1	-3	/	/
NC(=O)c1c(-c2ccc(Cl)cc2Cl)csc1NC(=O)Cc1ccccc1	35	3	103*	0	-6	90*
COCCNC(=O)C1Cc2c(ccc3ccccc23)O1 (stereo unspecified)	-7	5	-2	-1	-5	/
CCCCN(C=O)c1c(CC)nc2ccc(C(=O)Nc3cc(-c4ccccc4)ccc3OC)cn12	5	-1	-1	/	/	/
SMILES	TAAR1 antag	TAAR1 ag	MPTP inh	DAGLB inh	GPR7 antag	Rh123 counter	others
O=C(NCCCSc1ccccc1)c1cc(Cl)ccc1O	2	-2	82*	-11	16	83*
O=C(Nc1ccccc1)C1Cc2c(-c3ccco3)ccnc2O1 (stereo unspecified)	-11	3	0	/	/	/
C[C@H](CO)N1C[C@H](C)[C@H](CN(C)C(=O)Nc2ccc3c(c2)OCO3)OCc2cnnn2CCCC1=O	-19	0	/	/	/	/
COc1ccc(NC(=O)c2cc(-c3cc(F)ccc3OC)n[nH]2)cn1	-6	7	0	/	/	/
N#CC(c1cccc(Cl)c1)c1ccc2c(C(F)(F)F)cc(C(F)(F)F)nc2n1 (stereo unspecified)	27	11	114*	6	-12	90*
CCOc1cc(C)c(-c2onc(C(F)(F)F)c2-c2csc(C)n2)c(O)c1	16	2	70*	-11	-1	83*
O=S(=O)(c1cccs1)N1CCN(CC(O)COc2cc(Cl)ccc2Cl)CC1 (stereo unspecified)	31	17	87*	-2	-1	91*
O=C(Nc1ccc(Br)c(C(F)(F)F)c1)c1ccc(C(F)(F)F)cc1	6	3	83*	/	19	87*
CCc1cccc(C)c1NC(=O)CSc1nnc(-c2cc3cc(Br)ccc3o2)n1CC	-1	7	92*	-1	-2	84*
CC(Cc1cccs1)NC(=O)Nc1ccc([N+](=O)[O-])cc1 (stereo unspecified)	2	15	86*	-2	-11	91*
O=C(c1ccccc1)N1CCN(c2ncccn2)CC1	-26	2	0	-1	-9	/
C[C@]12C(=O)N(c3ccc(Cl)cc3)C(=O)N1[C@H]1c3ccccc3OC[C@@H]1[C@H]2c1ccccc1	/	/	1	-14	-6	/
Cc1ccc(C(=O)NCCc2cccc(Cl)c2)cc1[N+](=O)[O-]	-9	1	13	-5	3	/
O=[N+]([O-])c1cccc(S(=O)(=O)NCc2ccncc2)c1	-9	5	82*	1	-15	60*
CCCCn1c(SCC(=O)c2ccccc2)nc2ccsc2c1=O	-12	0	64*	-7	7	10	MPTP abs DR=i;MPTP cs DR=>80
O=C(CN1CCN(C(=O)c2ccco2)CC1)Nc1cc(S(=O)(=O)N2CCCC2)ccc1Cl	3	1	0	3	/	/
